How the values were obtained:
Hepatitis C virus [1] = test: Antiviral activity against Hepatitis C virus genotype 1a infected in W11.8 cells assessed as decrease in NS5A expression in replicon cell after 4 days by luminescence based ELISA; assay type: functional, Hepacivirus hominis; conditions: subtype 1a, W11.8, 96 h
[2] = Cytotoxicity against human Huh7ET cells by [3H]-thymidine incorporation assay; assay type: cell-based; conditions: Huh7ET cells (Huh-7)
Method in brief: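 Huh-7 ET cells were exposed to 12 test-compound concentrations, each in duplicate. Viability was read by [3H]-thymidine incorporation and CC50 was derived from the curve. A run was accepted only when the positive-control CC50 fell within 40% of its mean value.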

Hepatitis C virus [3] = test: Antiviral activity against Hepatitis C virus genotype 1b infected in human Huh-5.2 cells assessed as decrease in HCV replicon RNA replication after 4 days by luciferase assay; assay type: functional, cell-based, Hepacivirus hominis; conditions: Huh-5-2, 96 h

SMILES | EC50 (Hepatitis C virus [1]) | EC50 (Hepatitis C virus [3]) | CC50 [2]
COC(=O)N[C@H](C(=O)N1CCC[C@H]1c1nc2ccc(-c3ccc(-c4ccc5nc([C@@H]6CCCN6C(=O)[C@@H](NC(=O)OC)C(C)C)[nH]c5c4)cc3)cc2[nH]1)C(C)C | 0.55 nM | 0.012 nM | 6000 nM
COC(=O)N[C@H](C(=O)N1CCC[C@H]1c1ncc(-c2ccc(-c3ccc(-c4ccc5nc([C@@H]6CCCN6C(=O)[C@@H](NC(=O)OC)C(C)C)[nH]c5c4)cc3)cc2)[nH]1)C(C)C | 0.139 nM | 0.013 nM | 
COC(=O)N[C@H](C(=O)N1CCC[C@H]1c1nc2ccc(C#Cc3ccc4nc([C@@H]5CCCN5C(=O)[C@@H](NC(=O)OC)C(C)C)[nH]c4c3)cc2[nH]1)C(C)C | 28 nM | 0.022 nM | > 20000 nM
COC(=O)N[C@H](C(=O)N1CCC[C@H]1c1nc2ccc(C#CC#Cc3ccc4nc([C@@H]5CCCN5C(=O)[C@@H](NC(=O)OC)C(C)C)[nH]c4c3)cc2[nH]1)C(C)C | 18 nM | 0.024 nM | 13000 nM
COC(=O)N[C@H](C(=O)N1C[C@@H](F)C[C@H]1c1nc2cc(-c3ccc(-c4ccc5[nH]c([C@@H]6C[C@H](F)CN6C(=O)[C@@H](NC(=O)OC)C(C)C)nc5c4)cc3)ccc2[nH]1)C(C)C | 4.9 nM | 0.082 nM | 11000 nM
COC(=O)N[C@H](C(=O)N1C[C@H](F)C[C@H]1c1nc2cc(-c3ccc(-c4ccc5[nH]c([C@@H]6C[C@@H](F)CN6C(=O)[C@@H](NC(=O)OC)C(C)C)nc5c4)cc3)ccc2[nH]1)C(C)C | 1.1 nM | 0.018 nM | 14000 nM
COC(=O)N[C@H](C(=O)N1CC(F)(F)C[C@H]1c1nc2cc(-c3ccc(-c4ccc5[nH]c([C@@H]6CC(F)(F)CN6C(=O)[C@@H](NC(=O)OC)C(C)C)nc5c4)cc3)ccc2[nH]1)C(C)C | 0.5 nM | 0.004 nM | 13000 nM
COC(=O)N[C@H](C(=O)N1C[C@H](O)C[C@H]1c1nc2cc(-c3ccc(-c4ccc5[nH]c([C@@H]6C[C@@H](O)CN6C(=O)[C@@H](NC(=O)OC)C(C)C)nc5c4)cc3)ccc2[nH]1)C(C)C | 15 nM | 0.1 nM | > 20000 nM
COC(=O)N[C@H](C(=O)N1C[C@H](OC)C[C@H]1c1nc2cc(-c3ccc(-c4ccc5[nH]c([C@@H]6C[C@@H](OC)CN6C(=O)[C@@H](NC(=O)OC)C(C)C)nc5c4)cc3)ccc2[nH]1)C(C)C | 1.22 nM | 0.034 nM | 6000 nM
COC(=O)N[C@H](C(=O)N1C[C@@H](OC)C[C@H]1c1nc2cc(-c3ccc(-c4ccc5[nH]c([C@@H]6C[C@H](OC)CN6C(=O)[C@@H](NC(=O)OC)C(C)C)nc5c4)cc3)ccc2[nH]1)C(C)C | 0.053 nM | 0.031 nM | > 20000 nM
COC(=O)N[C@H](C(=O)N1C[C@H](C)C[C@H]1c1nc2cc(-c3ccc(-c4ccc5[nH]c([C@@H]6C[C@@H](C)CN6C(=O)[C@@H](NC(=O)OC)C(C)C)nc5c4)cc3)ccc2[nH]1)C(C)C | 0.028 nM | 0.007 nM | 14000 nM
COC(=O)N[C@H](C(=O)N1C[C@@H](C)C[C@H]1c1nc2cc(-c3ccc(-c4ccc5[nH]c([C@@H]6C[C@H](C)CN6C(=O)[C@@H](NC(=O)OC)C(C)C)nc5c4)cc3)ccc2[nH]1)C(C)C | 0.026 nM | 0.037 nM | > 20000 nM
COC(=O)N[C@H](C(=O)N1C[C@@H](C(F)(F)F)C[C@H]1c1nc2cc(-c3ccc(-c4ccc5[nH]c([C@@H]6C[C@H](C(F)(F)F)CN6C(=O)[C@@H](NC(=O)OC)C(C)C)nc5c4)cc3)ccc2[nH]1)C(C)C | 0.03 nM | 0.005 nM | 13000 nM
CC[C@H]1C[C@@H](c2nc3cc(-c4ccc(-c5ccc6[nH]c([C@@H]7C[C@H](CC)CN7C(=O)[C@@H](NC(=O)OC)C(C)C)nc6c5)cc4)ccc3[nH]2)N(C(=O)[C@@H](NC(=O)OC)C(C)C)C1 | 0.085 nM | 0.019 nM | > 20000 nM
COC(=O)N[C@H](C(=O)N1CC(C)(C)C[C@H]1c1nc2cc(-c3ccc(-c4ccc5[nH]c([C@@H]6CC(C)(C)CN6C(=O)[C@@H](NC(=O)OC)C(C)C)nc5c4)cc3)ccc2[nH]1)C(C)C | 0.03 nM | 0.011 nM | > 20000 nM
COC(=O)N[C@H](C(=O)N1C[C@@H](C)C[C@H]1c1nc2cc(C#CC#Cc3ccc4[nH]c([C@@H]5C[C@H](C)CN5C(=O)[C@@H](NC(=O)OC)C(C)C)nc4c3)ccc2[nH]1)C(C)C | 0.018 nM | 0.024 nM | 

Further lines, with some results ahead:

EC50 (Hepatitis C virus [1]) | EC50 (Hepatitis C virus [3]) | SMILES | CC50 [2]
0.94 nM | 0.01 nM | COC(=O)N[C@H](C(=O)N1CCC[C@H]1c1nc2ccc(-c3ccc(-c4ccc5nc([C@@H]6CCCN6C(=O)[C@@H](NC(=O)OC)C(C)C)[nH]c5c4)s3)cc2[nH]1)C(C)C | 6000 nM
> 2000 nM | 26 nM | COC(=O)N[C@H](C(=O)N1CCC[C@H]1c1nc2ccc(-c3ccc4nc([C@@H]5CCCN5C(=O)[C@@H](NC(=O)OC)C(C)C)[nH]c4c3)cc2[nH]1)C(C)C | > 20000 nM
688 nM | 0.076 nM | COC(=O)N[C@H](C(=O)N1CCC[C@H]1c1nc2cc(CCc3ccc4[nH]c([C@@H]5CCCN5C(=O)[C@@H](NC(=O)OC)C(C)C)nc4c3)ccc2[nH]1)C(C)C | > 20000 nM
378 nM | 20 nM | COC(=O)N[C@H](C(=O)N1CCC[C@H]1c1nc2cc(-c3cccc(-c4ccc5[nH]c([C@@H]6CCCN6C(=O)[C@@H](NC(=O)OC)C(C)C)nc5c4)c3)ccc2[nH]1)C(C)C | 6000 nM
0.84 nM | 0.006 nM | COC(=O)N[C@H](C(=O)N1CCC[C@H]1c1nc2cc(-c3ccc(-c4ccc5[nH]c([C@@H]6CCCN6C(=O)[C@@H](NC(=O)OC)C(C)C)nc5c4)c(C)c3)ccc2[nH]1)C(C)C | 3000 nM
0.36 nM | 0.013 nM | COC(=O)N[C@H](C(=O)N1CCC[C@H]1c1nc2cc(-c3ccc(-c4ccc5nc([C@@H]6CCCN6C(=O)[C@@H](NC(=O)OC)C(C)C)[nH]c5c4)cc3OC)ccc2[nH]1)C(C)C | 6000 nM
0.84 nM | 0.012 nM | COC(=O)N[C@H](C(=O)N1CCC[C@H]1c1nc2cc(-c3ccc(-c4ccc5[nH]c([C@@H]6CCCN6C(=O)[C@@H](NC(=O)OC)C(C)C)nc5c4)c(F)c3)ccc2[nH]1)C(C)C | 6000 nM
0.9 nM | 0.006 nM | COC(=O)N[C@H](C(=O)N1CCC[C@H]1c1nc2cc(-c3cc(C)c(-c4ccc5[nH]c([C@@H]6CCCN6C(=O)[C@@H](NC(=O)OC)C(C)C)nc5c4)cc3C)ccc2[nH]1)C(C)C | 5000 nM
2.9 nM | 0.01 nM | COC(=O)N[C@H](C(=O)N1CCC[C@H]1c1nc2cc(-c3ccc(-c4ccc5[nH]c([C@@H]6CCCN6C(=O)[C@@H](NC(=O)OC)C(C)C)nc5c4)c(C)c3C)ccc2[nH]1)C(C)C | 7000 nM

Reference: ChEMBL document CHEMBL3393023, “Benzimidazole-containing HCV NS5A inhibitors: effect of 4-substituted pyrrolidines in balancing genotype 1a and 1b potency” (Bioorg Med Chem Lett, 2015)
